27 molecules from ChEMBL document CHEMBL1138179, “Discovery of a novel nonphosphorylated pentapeptide motif displaying high affinity for Grb2-SH2 domain by the utilization of 3'-substituted tyrosine derivatives” (J Med Chem, 2006) can be followed below.

Molecules are shown by their SMILES. pIC50: −log10 of the molar value. Numbered stars: 1 amine (or outer) side, 2 acyl side, 3 side chain; on linkers, the order of the positions; unused ones are H or OH. Bridge positions count the residues as written; N and C are the ends. Square brackets hold non-standard residues; d marks the D form. Peptide text beside a SMILES is read from it. Tyr(3-NO2) = N[C@@H](Cc1ccc(O)c([N+](=O)[O-])c1)C(=O)O; X1 = O=C(O)c1cc(C[C@H](N[*:1])C(=O)[*:2])ccc1O; Tyr(3-OMe) = COc1cc(C[C@H](N)C(=O)O)ccc1O; Tyr(3-NH2) = Nc1cc(C[C@H](N)C(=O)O)ccc1O; Dopa = N[C@@H](Cc1ccc(O)c(O)c1)C(=O)O; Gla = N[C@@H](CC(C(=O)O)C(=O)O)C(=O)O; Aad = N[C@@H](CCCC(=O)O)C(=O)O; Ac6c = NC1(C(=O)O)CCCCC1; Ava = NCCCCC(=O)O; βAla = NCCC(=O)O A value given as a limit tells only on which side of the number the result lay.

The subject of the first test is MDA-MB-453. Briefly: cells. Particulars: Homo sapiens.
In general, pIC50 refers to the negative decadic logarithm of the IC50, by convention in mol/L. Regarding `CC(C)C[C@@H]1NC(=O)[C@H](CC(C(=O)O)C(=O)O)NC(=O)C[S+]([O-])C[C@@H](C(N)=O)NC(=O)CCCCNC(=O)[C@H](CC(N)=O)NC(=O)C2(CCCCC2)NC(=O)[C@H](Cc2ccc(O)c(N)c2)NC1=O` (stereo partly drawn), the pIC50 was 7.72.

The next test deals with Growth factor receptor-bound protein 2 (Homo sapiens, UniProt P62993). The test can be described thus: Inhibition of recombinant GRB2-SH2 domain.
Growth factor receptor-bound protein 2, sequence (P62993 whole entry, the tested form may be a part): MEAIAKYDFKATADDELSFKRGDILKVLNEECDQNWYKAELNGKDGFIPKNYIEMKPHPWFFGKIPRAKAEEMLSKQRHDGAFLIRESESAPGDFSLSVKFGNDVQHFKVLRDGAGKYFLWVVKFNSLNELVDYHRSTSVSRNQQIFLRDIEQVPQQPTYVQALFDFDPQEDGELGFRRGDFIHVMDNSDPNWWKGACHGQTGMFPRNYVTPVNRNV
Conditions: not given
In short, it runs like this:
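Competitive SPR (BIAcore 3000): inhibitor premixed with recombinant Grb2-SH2 protein; binding at equilibrium measured to immobilized biotinylated SHC pTyr317 phosphopeptide (biotinyl-DDPS-pY-VNVQ). IC50 = concentration giving half-maximal competition; mean of at least two independent experiments.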
With `CC(C)C[C@@H]1NC(=O)[C@H](CC(C(=O)O)C(=O)O)NC(=O)C[S+]([O-])C[C@H](C(N)=O)NC(=O)CCNC(=O)[C@H](CC(N)=O)NC(=O)C2(CCCCC2)NC(=O)[C@H](Cc2ccc(O)c(N)c2)NC1=O` (stereo partly drawn), the pIC50 is 4.95.

For the molecule `CC(C)C[C@@H]1NC(=O)[C@H](CC(C(=O)O)C(=O)O)NC(=O)C[S+]([O-])C[C@@H](C(N)=O)NC(=O)CCCCNC(=O)[C@H](CC(N)=O)NC(=O)C2(CCCCC2)NC(=O)[C@H](Cc2ccc(O)c(N)c2)NC1=O` (stereo partly drawn), the pIC50 was 7.24. On the same count and under the same terms, with `CC(C)C[C@@H]1NC(=O)[C@H](CCCC(=O)O)NC(=O)C[S+]([O-])C[C@H](C(N)=O)NC(=O)CCCCNC(=O)[C@H](CC(N)=O)NC(=O)C2(CCCCC2)NC(=O)[C@H](Cc2ccc(O)c(N)c2)NC1=O` (stereo partly drawn) the figure was 4.85.

`CC(C)C[C@@H]1NC(=O)[C@H](CC(C(=O)O)C(=O)O)NC(=O)C[S+]([O-])C[C@H](C(N)=O)NC(=O)[C@H](CC(N)=O)NC(=O)C2(CCCCC2)NC(=O)[C@H](Cc2ccc(O)c(N)c2)NC1=O` (stereo partly drawn): the pIC50 is 3.70. On the same count and under the same terms, next, `CC(C)C[C@@H]1NC(=O)[C@H](CC(C(=O)O)C(=O)O)NC(=O)C[S+]([O-])C[C@H](C(N)=O)NC(=O)CCCCNC(=O)[C@H](CC(N)=O)NC(=O)C2(CCCCC2)NC(=O)[C@H](Cc2ccc(O)c(N)c2)NC1=O` (stereo partly drawn): 5.81. The same measure, in the same setting: next, `CC(C)C[C@@H]1NC(=O)[C@H](CCCC(=O)O)NC(=O)C[S+]([O-])C[C@H](C(N)=O)NC(=O)CCCCNC(=O)[C@H](CC(N)=O)NC(=O)C2(CCCCC2)NC(=O)[C@H](Cc2ccc(O)cc2)NC1=O` (stereo partly drawn): 3.00; `CC(C)C[C@@H]1NC(=O)[C@H](CCCC(=O)O)NC(=O)C[S+]([O-])C[C@@H](C(N)=O)NC(=O)CCCCNC(=O)[C@H](CC(N)=O)NC(=O)C2(CCCCC2)NC(=O)[C@H](Cc2ccc(O)cc2)NC1=O` (stereo partly drawn): 4.11; `CC(C)C[C@@H]1NC(=O)[C@H](CCCC(=O)O)NC(=O)C[S+]([O-])C[C@H](C(N)=O)NC(=O)CCCCNC(=O)[C@H](CC(N)=O)NC(=O)C2(CCCCC2)NC(=O)[C@H](Cc2ccc(O)c(C(=O)O)c2)NC1=O` (stereo partly drawn): 3.67. In the case of `COc1cc(C[C@@H]2NC(=O)[C@H](CC(C)C)NC(=O)[C@H](CCCC(=O)O)NC(=O)C[S+]([O-])C[C@@H](C(N)=O)NC(=O)CCCCNC(=O)[C@H](CC(N)=O)NC(=O)C3(CCCCC3)NC2=O)ccc1O` (stereo partly drawn), the pIC50 was 4.01. Still for that read-out and setting: with `CC(C)C[C@@H]1NC(=O)[C@H](CC(C(=O)O)C(=O)O)NC(=O)C[S+]([O-])C[C@@H](C(N)=O)NC(=O)[C@H](CC(N)=O)NC(=O)C2(CCCCC2)NC(=O)[C@H](Cc2ccc(O)c(N)c2)NC1=O` (stereo partly drawn) the figure was 5.01. The same measure, in the same setting: with `CC(C)C[C@@H]1NC(=O)[C@H](CCCC(=O)O)NC(=O)C[S+]([O-])C[C@@H](C(N)=O)NC(=O)CCCCNC(=O)[C@H](CC(N)=O)NC(=O)C2(CCCCC2)NC(=O)[C@H](Cc2ccc(O)c(C(=O)O)c2)NC1=O` (stereo partly drawn) the figure was 4.80; with `CC(C)C[C@@H]1NC(=O)[C@H](CC(C(=O)O)C(=O)O)NC(=O)C[S+]([O-])C[C@@H](C(N)=O)NC(=O)CCNC(=O)[C@H](CC(N)=O)NC(=O)C2(CCCCC2)NC(=O)[C@H](Cc2ccc(O)c(N)c2)NC1=O` (stereo partly drawn), 6.44. On the same count and under the same terms, with `CC(C)C[C@@H]1NC(=O)[C@H](CCCC(=O)O)NC(=O)C[S+]([O-])C[C@H](C(N)=O)NC(=O)CCCCNC(=O)[C@H](CC(N)=O)NC(=O)C2(CCCCC2)NC(=O)[C@H](Cc2ccc(O)c(O)c2)NC1=O` (stereo partly drawn) the figure was 3.26. `CC(C)C[C@@H]1NC(=O)[C@H](CCCC(=O)O)NC(=O)C[S+]([O-])C[C@@H](C(N)=O)NC(=O)CCCCNC(=O)[C@H](CC(N)=O)NC(=O)C2(CCCCC2)NC(=O)[C@H](Cc2ccc(O)c(O)c2)NC1=O` (stereo partly drawn): the pIC50 was 4.06.

As to `CC(C)C[C@@H]1NC(=O)[C@H](CCCC(=O)O)NC(=O)C[S+]([O-])C[C@@H](C(N)=O)NC(=O)CCCCNC(=O)[C@H](CC(N)=O)NC(=O)C2(CCCCC2)NC(=O)[C@H](Cc2ccc(O)c([N+](=O)[O-])c2)NC1=O` (stereo partly drawn), the pIC50 is 4.60.

For the molecule `CC(C)C[C@@H]1NC(=O)[C@H](CCCC(=O)O)NC(=O)C[S+]([O-])C[C@@H](C(N)=O)NC(=O)CCCCNC(=O)[C@H](CC(N)=O)NC(=O)C2(CCCCC2)NC(=O)[C@H](Cc2ccc(O)c(N)c2)NC1=O` (stereo partly drawn), the pIC50 is 5.41. As for `CC(C)C[C@@H]1NC(=O)[C@H](CCCC(=O)O)NC(=O)C[S+]([O-])C[C@H](C(N)=O)NC(=O)CCCCNC(=O)[C@H](CC(N)=O)NC(=O)C2(CCCCC2)NC(=O)[C@H](Cc2ccc(O)c([N+](=O)[O-])c2)NC1=O` (stereo partly drawn), the pIC50 is 3.58.

For the molecule `COc1cc(C[C@@H]2NC(=O)[C@H](CC(C)C)NC(=O)[C@H](CCCC(=O)O)NC(=O)C[S+]([O-])C[C@H](C(N)=O)NC(=O)CCCCNC(=O)[C@H](CC(N)=O)NC(=O)C3(CCCCC3)NC2=O)ccc1O` (stereo partly drawn), the pIC50 was less than 3.00. On the same count and under the same terms, with `CC(C)C[C@@H]1NC(=O)[C@H](CCCC(=O)O)NC(=O)CSC[C@@H](C(N)=O)NC(=O)CCCCNC(=O)[C@H](CC(N)=O)NC(=O)C2(CCCCC2)NC(=O)[C@H](Cc2ccc(O)cc2)NC1=O` ({CH2CO}-[Aad]LY[Ac6c]N[Ava]C-NH2; thioether N-7) the figure was 4.03; with `CC(C)C[C@@H]1NC(=O)[C@H](CCCC(=O)O)NC(=O)CSC[C@@H](C(N)=O)NC(=O)CCCCNC(=O)[C@H](CC(N)=O)NC(=O)C2(CCCCC2)NC(=O)[C@H](Cc2ccc(O)c(O)c2)NC1=O` ({CH2CO}-[Aad]L[Dopa][Ac6c]N[Ava]C-NH2; thioether N-7), 3.87; with `CC(C)C[C@@H]1NC(=O)[C@H](CCCC(=O)O)NC(=O)CSC[C@@H](C(N)=O)NC(=O)CCCCNC(=O)[C@H](CC(N)=O)NC(=O)C2(CCCCC2)NC(=O)[C@H](Cc2ccc(O)c(N)c2)NC1=O` ({CH2CO}-[Aad]L[Tyr(3-NH2)][Ac6c]N[Ava]C-NH2; thioether N-7), 5.05. Still for that read-out and setting: with `CC(C)C[C@@H]1NC(=O)[C@H](CCCC(=O)O)NC(=O)CSC[C@@H](C(N)=O)NC(=O)CCCCNC(=O)[C@H](CC(N)=O)NC(=O)C2(CCCCC2)NC(=O)[C@H](Cc2ccc(O)c([N+](=O)[O-])c2)NC1=O` ({CH2CO}-[Aad]L[Tyr(3-NO2)][Ac6c]N[Ava]C-NH2; thioether N-7) the figure was 3.74; with `COc1cc(C[C@@H]2NC(=O)[C@H](CC(C)C)NC(=O)[C@H](CCCC(=O)O)NC(=O)CSC[C@@H](C(N)=O)NC(=O)CCCCNC(=O)[C@H](CC(N)=O)NC(=O)C3(CCCCC3)NC2=O)ccc1O` ({CH2CO}-[Aad]L[Tyr(3-OMe)][Ac6c]N[Ava]C-NH2; thioether N-7), 3.61; with `CC(C)C[C@@H]1NC(=O)[C@H](CCCC(=O)O)NC(=O)CSC[C@@H](C(N)=O)NC(=O)CCCCNC(=O)[C@H](CC(N)=O)NC(=O)C2(CCCCC2)NC(=O)[C@H](Cc2ccc(O)c(C(=O)O)c2)NC1=O` ({CH2CO}-[Aad]L[X1][Ac6c]N[Ava]C-NH2; thioether N-7), 4.06. On the same count and under the same terms, with `CC(C)C[C@@H]1NC(=O)[C@H](CC(C(=O)O)C(=O)O)NC(=O)CSC[C@@H](C(N)=O)NC(=O)[C@H](CC(N)=O)NC(=O)C2(CCCCC2)NC(=O)[C@H](Cc2ccc(O)c(N)c2)NC1=O` ({CH2CO}-[Gla]L[Tyr(3-NH2)][Ac6c]NC-NH2; thioether N-6) the figure was 4.65; with `CC(C)C[C@@H]1NC(=O)[C@H](CC(C(=O)O)C(=O)O)NC(=O)CSC[C@@H](C(N)=O)NC(=O)CCCCNC(=O)[C@H](CC(N)=O)NC(=O)C2(CCCCC2)NC(=O)[C@H](Cc2ccc(O)c(N)c2)NC1=O` ({CH2CO}-[Gla]L[Tyr(3-NH2)][Ac6c]N[Ava]C-NH2; thioether N-7), 6.72; with `CC(C)C[C@@H]1NC(=O)[C@H](CC(C(=O)O)C(=O)O)NC(=O)CSC[C@@H](C(N)=O)NC(=O)CCNC(=O)[C@H](CC(N)=O)NC(=O)C2(CCCCC2)NC(=O)[C@H](Cc2ccc(O)c(N)c2)NC1=O` ({CH2CO}-[Gla]L[Tyr(3-NH2)][Ac6c]N[βAla]C-NH2; thioether N-7), 5.99.
